Measured values: ChEMBL document CHEMBL4371052, “Diarylcarbonates are a new class of deubiquitinating enzyme inhibitor” (Bioorg Med Chem Lett, 2019)
Calls of active or inactive are those of the source. The calls are words filed in the database; no cut-off is given here.

How the values were obtained:
[1] = molecular target: Ubiquitin carboxyl-terminal hydrolase 28 (Homo sapiens) (UniProt Q96RU2); test: Inhibition of USP28 in HEK293T cell lysates at 25 uM using HA-tagged vinyl-sulfone as substrate measured after 2 to 30 mins by Western blot analysis; assay type: subcellular; details: Lysate
Ubiquitin carboxyl-terminal hydrolase 28 (Homo sapiens), sequence (Q96RU2 whole entry): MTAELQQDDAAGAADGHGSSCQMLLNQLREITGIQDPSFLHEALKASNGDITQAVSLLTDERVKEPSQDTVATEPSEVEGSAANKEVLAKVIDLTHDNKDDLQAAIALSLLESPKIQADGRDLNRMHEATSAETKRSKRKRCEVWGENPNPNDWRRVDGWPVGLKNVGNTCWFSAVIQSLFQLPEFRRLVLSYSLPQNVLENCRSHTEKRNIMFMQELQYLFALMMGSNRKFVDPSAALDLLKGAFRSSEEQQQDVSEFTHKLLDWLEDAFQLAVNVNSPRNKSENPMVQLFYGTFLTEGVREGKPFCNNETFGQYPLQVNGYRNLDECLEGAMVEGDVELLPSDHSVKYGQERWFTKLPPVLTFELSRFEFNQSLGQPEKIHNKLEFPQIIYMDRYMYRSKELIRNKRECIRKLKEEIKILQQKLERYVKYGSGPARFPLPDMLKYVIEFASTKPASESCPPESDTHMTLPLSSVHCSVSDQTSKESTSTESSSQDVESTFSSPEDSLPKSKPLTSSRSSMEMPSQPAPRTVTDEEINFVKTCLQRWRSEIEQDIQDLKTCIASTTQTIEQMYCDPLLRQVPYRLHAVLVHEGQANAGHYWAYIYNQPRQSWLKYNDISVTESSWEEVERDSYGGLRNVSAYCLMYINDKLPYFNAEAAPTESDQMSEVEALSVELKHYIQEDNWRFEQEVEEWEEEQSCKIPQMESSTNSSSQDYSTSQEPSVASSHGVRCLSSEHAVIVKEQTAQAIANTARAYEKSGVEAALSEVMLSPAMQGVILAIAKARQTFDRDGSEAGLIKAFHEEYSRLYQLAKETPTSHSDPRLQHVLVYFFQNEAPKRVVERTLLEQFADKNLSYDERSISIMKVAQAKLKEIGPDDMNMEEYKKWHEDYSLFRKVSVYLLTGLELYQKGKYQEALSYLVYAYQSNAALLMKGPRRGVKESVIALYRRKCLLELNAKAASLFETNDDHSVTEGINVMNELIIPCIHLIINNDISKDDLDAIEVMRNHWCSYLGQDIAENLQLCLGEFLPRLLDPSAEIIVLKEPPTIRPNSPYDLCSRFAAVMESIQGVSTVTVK
Outline: (§1)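 HEK 293T lysate (1.5 mg/ml) given compound (25 μM) or DMSO at the same time as HA-Ub-VS (1.5 μM). Aliquots withdrawn over time were run on SDS-PAGE and immunoblotted for HA.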

[2] = molecular target: T1, Ubiquitin carboxyl-terminal hydrolase 19 (Homo sapiens) (UniProt O94966); test: Inhibition of USP19 in HEK293T cell lysates assessed as enzyme recovery at 250 uM using HA-tagged vinyl-sulfone as substrate […] followed by 10-fold dilution and subsequent substrate addition measured up to 2 hrs by Western blot analysis; assay type: subcellular; details: Lysate
T1 sequence (whole entry): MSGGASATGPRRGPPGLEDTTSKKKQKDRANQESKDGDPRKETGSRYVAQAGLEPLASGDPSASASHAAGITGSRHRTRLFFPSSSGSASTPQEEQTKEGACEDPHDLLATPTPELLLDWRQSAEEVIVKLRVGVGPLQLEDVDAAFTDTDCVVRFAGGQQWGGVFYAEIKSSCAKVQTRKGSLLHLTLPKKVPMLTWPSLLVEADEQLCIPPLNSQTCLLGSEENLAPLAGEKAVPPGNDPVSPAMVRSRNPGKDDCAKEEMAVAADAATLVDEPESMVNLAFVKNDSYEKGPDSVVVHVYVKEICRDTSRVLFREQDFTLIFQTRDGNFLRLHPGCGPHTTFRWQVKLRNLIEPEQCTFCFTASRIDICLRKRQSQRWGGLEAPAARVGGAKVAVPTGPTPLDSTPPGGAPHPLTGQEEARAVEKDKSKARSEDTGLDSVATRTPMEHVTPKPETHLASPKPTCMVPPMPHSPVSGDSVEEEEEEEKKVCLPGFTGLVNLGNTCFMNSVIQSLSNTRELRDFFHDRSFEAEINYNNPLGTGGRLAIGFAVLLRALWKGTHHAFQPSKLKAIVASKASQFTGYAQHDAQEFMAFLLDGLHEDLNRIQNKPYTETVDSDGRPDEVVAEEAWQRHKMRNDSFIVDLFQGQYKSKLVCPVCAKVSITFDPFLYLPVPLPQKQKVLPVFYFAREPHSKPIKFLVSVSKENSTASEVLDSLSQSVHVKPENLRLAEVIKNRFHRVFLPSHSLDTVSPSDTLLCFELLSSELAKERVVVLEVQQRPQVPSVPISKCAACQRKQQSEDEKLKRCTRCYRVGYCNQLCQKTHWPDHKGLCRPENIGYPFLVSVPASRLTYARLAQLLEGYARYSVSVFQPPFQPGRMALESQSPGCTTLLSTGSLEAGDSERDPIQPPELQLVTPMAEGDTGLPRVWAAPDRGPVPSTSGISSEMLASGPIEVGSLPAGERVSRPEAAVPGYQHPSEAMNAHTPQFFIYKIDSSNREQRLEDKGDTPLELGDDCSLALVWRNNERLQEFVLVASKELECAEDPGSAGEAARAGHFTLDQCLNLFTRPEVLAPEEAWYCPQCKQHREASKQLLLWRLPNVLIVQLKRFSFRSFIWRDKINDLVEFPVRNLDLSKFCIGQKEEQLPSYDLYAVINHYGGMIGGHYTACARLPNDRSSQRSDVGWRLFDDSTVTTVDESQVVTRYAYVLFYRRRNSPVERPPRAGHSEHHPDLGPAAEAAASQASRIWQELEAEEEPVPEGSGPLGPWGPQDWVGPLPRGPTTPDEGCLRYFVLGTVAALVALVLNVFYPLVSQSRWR

[3] = molecular target: Ubiquitin carboxyl-terminal hydrolase 7 (Homo sapiens) (UniProt Q93009); test: Inhibition of USP7 in HEK293T cell lysates assessed as enzyme recovery at 250 uM using HA-tagged vinyl-sulfone as substrate […] followed by 10-fold dilution and subsequent substrate addition measured up to 2 hrs by Western blot analysis; assay type: subcellular; details: Lysate
Ubiquitin carboxyl-terminal hydrolase 7 (Homo sapiens), sequence (Q93009 whole entry, looked up, the tested form may be a part): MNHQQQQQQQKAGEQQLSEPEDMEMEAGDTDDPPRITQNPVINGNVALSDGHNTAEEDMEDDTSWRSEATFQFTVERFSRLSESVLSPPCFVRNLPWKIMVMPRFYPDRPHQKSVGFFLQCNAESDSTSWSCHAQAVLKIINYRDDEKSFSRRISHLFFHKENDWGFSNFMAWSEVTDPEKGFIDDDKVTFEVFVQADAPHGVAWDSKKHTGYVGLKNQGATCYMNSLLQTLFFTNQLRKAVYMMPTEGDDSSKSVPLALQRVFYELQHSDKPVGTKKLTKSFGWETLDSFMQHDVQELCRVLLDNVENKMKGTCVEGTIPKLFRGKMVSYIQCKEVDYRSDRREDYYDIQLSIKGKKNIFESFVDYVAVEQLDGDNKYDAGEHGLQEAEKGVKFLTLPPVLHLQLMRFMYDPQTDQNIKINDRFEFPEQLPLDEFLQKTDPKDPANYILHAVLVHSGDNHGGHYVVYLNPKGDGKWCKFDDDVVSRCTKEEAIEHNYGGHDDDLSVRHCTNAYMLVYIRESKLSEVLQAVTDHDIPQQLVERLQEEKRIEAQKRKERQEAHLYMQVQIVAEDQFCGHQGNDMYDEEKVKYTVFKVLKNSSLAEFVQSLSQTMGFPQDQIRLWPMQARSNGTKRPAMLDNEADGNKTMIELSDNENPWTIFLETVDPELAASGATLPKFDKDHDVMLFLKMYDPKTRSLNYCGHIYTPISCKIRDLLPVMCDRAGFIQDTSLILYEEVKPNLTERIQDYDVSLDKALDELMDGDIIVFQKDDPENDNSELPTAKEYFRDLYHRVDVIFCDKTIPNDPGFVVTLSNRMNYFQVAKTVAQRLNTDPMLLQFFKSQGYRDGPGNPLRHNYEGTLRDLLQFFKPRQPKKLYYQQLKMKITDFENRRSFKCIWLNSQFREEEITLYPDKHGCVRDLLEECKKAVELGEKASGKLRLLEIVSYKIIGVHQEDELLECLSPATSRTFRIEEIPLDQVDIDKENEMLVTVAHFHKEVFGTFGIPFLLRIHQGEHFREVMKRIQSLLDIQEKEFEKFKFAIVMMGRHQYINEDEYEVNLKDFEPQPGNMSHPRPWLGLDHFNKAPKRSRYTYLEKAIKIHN

[4] = molecular target: Ubiquitin carboxyl-terminal hydrolase 7 (Homo sapiens) (UniProt Q93009); test: Inhibition of USP7 in human MCF7 cells assessed as decrease in Mdm2 expression at 25 uM after 4 hrs by Western blot analysis; assay type: cell-based
Outline: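 MCF7 cells treated with compound for 4 h. Mdm2, p53 and p21 levels were determined by immunoblotting.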

[5] = molecular target: T1, Ubiquitin carboxyl-terminal hydrolase 19 (Homo sapiens); test: Inhibition of USP19 in HEK293T cell lysates at 25 uM using HA-tagged vinyl-sulfone as substrate measured after 2 to 30 mins by Western blot analysis; assay type: subcellular; details: Lysate; outline: as §1
Papain (Carica papaya) = molecular target: T2, Papain (Carica papaya) (UniProt P00784); test: Inhibition of papaya papain at 100 uM using Z-Arg-AMC as substrate preincubated for 30 mins followed by substrate addition by fluorescence assay
T2 sequence (whole entry): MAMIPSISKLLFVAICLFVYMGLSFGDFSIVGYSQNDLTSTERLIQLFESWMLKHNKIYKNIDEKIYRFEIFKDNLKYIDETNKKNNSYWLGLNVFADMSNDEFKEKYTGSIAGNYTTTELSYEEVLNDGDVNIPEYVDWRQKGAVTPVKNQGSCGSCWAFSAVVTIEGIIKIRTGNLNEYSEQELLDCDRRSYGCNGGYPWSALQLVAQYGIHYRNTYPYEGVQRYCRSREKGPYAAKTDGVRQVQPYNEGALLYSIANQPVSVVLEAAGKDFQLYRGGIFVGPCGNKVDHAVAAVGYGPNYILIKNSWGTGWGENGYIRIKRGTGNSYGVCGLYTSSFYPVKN
Outline: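 Enzyme (papain or ficin) preincubated 30 min with inhibitor at 100 μM, then Z-Arg-AMC substrate added at 300 μM; AMC release followed.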

[6] = molecular target: Ubiquitin carboxyl-terminal hydrolase 7 (Homo sapiens) (UniProt Q93009); test: Inhibition of recombinant His6-tagged USP7 catalytic domain (unknown origin) assessed as association constant using Ub-AMC as substrate by fluorescence assay

inhibition [1]: inactive | inhibition [2]: inactive | inhibition [3]: inactive | inhibition [4]: Active | inhibition [5]: inactive | inhibition (Papain (Carica papaya)): inactive | K [6]: 9 M⁻¹ s⁻¹
Structure (SMILES): NCc1ccc(OC(=O)Oc2ccc3ccccc3c2)cc1
